Tm and folding enthalpy data for 36 sequences are collected here from the array DNA melting data of Ke et al. (doi:10.1101/2024.01.08.574731).

The nature of data set [1]: melting temperature; fluorescence melt of hairpins on a sequencing array, two-state fit, raised by 9.35 °C to match UV melts. The conditions noted are these: sodium 0.088 M. The method, boiled down: (§1)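 In 50 mM Na-HEPES pH 8.0 containing 25 mM NaCl, hairpins from the library on a sequenced MiSeq flow cell were imaged for Cy3 fluorescence at 2.5 °C steps up to 60 °C, with Cy3 and quencher oligos annealed. After normalisation to pre-quench Cy3 and to control constructs, two-state fits with bootstrapping gave melting temperature and folding enthalpy. Four replicates were combined by inverse-variance weighting, and fitted temperatures were shifted up by 9.35 °C to match UV melts.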

Data set [2] can be described thus: folding enthalpy; higher = less favourable; fluorescence melt of hairpins on a sequencing array, two-state fit. The conditions noted are these: sodium 0.088 M. The method, boiled down: as §1

In the case of GTACCCCGAAAGGGCTAC (((.(((....))).))), the Tm in data set [1] was 35.7 °C. In addition, in data set [2], the folding enthalpy is -14 kcal/mol.
The matching figures for GTACCCGAAAGGGACTAC ((((((....)))..))): 45.8 °C and -14.3 kcal/mol.
For GTACCCGAAAGGGAGTAC ((((((....)))..))), in that order: 39.9 °C and -15.3 kcal/mol.
For GTACCCGAAAGGGATAC ((((((....))).))), the Tm in data set [1] is 47 °C. In data set [2], the folding enthalpy is -15.3 kcal/mol.
Regarding GTACCCGGAAACGGGCAC ((.((((....)))).)), in data set [1], the Tm was 50 °C. The folding enthalpy in data set [2] was -18.7 kcal/mol.
As for GTACCCTCGAAAGAGTAC (((..(((....)))))), the Tm in data set [1] came to 25.2 °C. Moreover, in data set [2], the folding enthalpy is -10.6 kcal/mol.
Regarding GTACCGGGAAACCGGTGC (.(((((....))))).), in data set [1], the Tm stood at 57.1 °C. In addition, the folding enthalpy in data set [2] was -19.1 kcal/mol.
On to GTACCGTCGAAAGACTAC (((..(((....)))))), for which the Tm in data set [1] was determined as 25.7 °C. Besides, the folding enthalpy in data set [2] was -8.88 kcal/mol.
For GTACCTGGAAACAGGTGC (.(((((....))))).), in that order: 52.4 °C and -28.1 kcal/mol.
Regarding GTACGACCGAAAGGTTAC (((..(((....)))))), the Tm in data set [1] was 19.8 °C. Besides, in data set [2], the folding enthalpy was -8.91 kcal/mol.
As for GTACGCGAAAGCGAGTAC ((((((....)))..))), the Tm in data set [1] worked out at 41.1 °C. Further, the folding enthalpy in data set [2] was -13.8 kcal/mol.
In the case of GTACGCGAAAGCGCATAC ((((((....)))..))), the Tm in data set [1] is 22.5 °C. Further, in data set [2], the folding enthalpy is -5.57 kcal/mol.
For GTACGCGGAAACGCACAC ((..(((....)))..)), the Tm in data set [1] amounted to 33.1 °C. The folding enthalpy in data set [2] is -13.8 kcal/mol.
For the sequence GTACGCGGAAACGCATAC (((.(((....))).))), the Tm in data set [1] is 39.9 °C. For the same sequence, in data set [2], the folding enthalpy was -19.6 kcal/mol.
As to GTACGCGGAAACGTGTAC ((((.((....)).)))), in data set [1], the Tm was 54.6 °C. The folding enthalpy in data set [2] was -28.1 kcal/mol.
With GTACGGCGAAAGCCCTAC (((.(((....))).))), the Tm in data set [1] amounted to 35.9 °C. In addition, the folding enthalpy in data set [2] was -12.5 kcal/mol.
In the case of GTACGGCGAAAGCCTAC (((.(((....)))))), the Tm in data set [1] turned out to be 44.4 °C. Further, the folding enthalpy in data set [2] was -14.9 kcal/mol.
Consider GTACGGGAAACCGTAC ((((((....)))))), for which, in data set [1], the Tm stood at 63.2 °C. Also, the folding enthalpy in data set [2] was -27.9 kcal/mol.
Take GTACGGGGAAACTCGTGC (.(((.(....).))).): the Tm in data set [1] stood at 39.6 °C. The folding enthalpy in data set [2] was -27.5 kcal/mol.
Take GTACGTGAAAACGTAC ((((((....)))))): in data set [1], the Tm worked out at 59.5 °C. In addition, the folding enthalpy in data set [2] is -37 kcal/mol.
GTACTAGCGAAAGCTTAC (((..(((....)))))): in data set [1], the Tm stood at 28.2 °C. Besides, the folding enthalpy in data set [2] was -9.73 kcal/mol.
For GTACTCCGAAAGGACTAC (((.(((....))).))), the Tm in data set [1] was 33.2 °C. In addition, in data set [2], the folding enthalpy was -14.1 kcal/mol.
In the case of GTACTCGAAAGAGCGTAC ((((((....)))..))), the Tm in data set [1] was found to be 28.5 °C. Moreover, the folding enthalpy in data set [2] was -10.7 kcal/mol.
As to GTACTCTCGAAAGAGTAC (((..(((....)))))), the Tm in data set [1] turned out to be 52.5 °C. Moreover, the folding enthalpy in data set [2] is -36.9 kcal/mol.
For the sequence GTACTGGGAAACCAGTAC (((((((....))))))), in data set [1], the Tm worked out at 58.5 °C. Further, the folding enthalpy in data set [2] was -36.9 kcal/mol.
As to GTACTGGGAAACCGGTAC ((((.((....)).)))), the Tm in data set [1] was found to be 50.1 °C. Also, in data set [2], the folding enthalpy was -35.3 kcal/mol.
As for GTACTTGCGAAAGCATAC (((..(((....)))))), the Tm in data set [1] stood at 30.2 °C. Moreover, the folding enthalpy in data set [2] is -9 kcal/mol.
Regarding GTAGAAACGAAAGTTTAC (((..(((....)))))), in data set [1], the Tm was 27.4 °C. Moreover, the folding enthalpy in data set [2] was -15.8 kcal/mol.
For GTAGAAGGAAACTTCTAC (((((((....))))))), in that order: 51.4 °C and -40 kcal/mol.
Consider GTAGACGAAAGTCAATAC ((((((....)))..))), for which, in data set [1], the Tm stood at 27.6 °C. The folding enthalpy in data set [2] is -13.5 kcal/mol.
Turning to GTAGACGAAAGTCATAC ((((((....))).))), the Tm in data set [1] worked out at 39.9 °C. Moreover, the folding enthalpy in data set [2] is -12.8 kcal/mol.
As for GTAGACGAAAGTCCCTAC ((((((....)))..))), the Tm in data set [1] stood at 19.7 °C. Besides, the folding enthalpy in data set [2] was -7.5 kcal/mol.
As for GTAGACGAAAGTCGCTAC ((((((....)))..))), the Tm in data set [1] amounted to 40.5 °C. Moreover, the folding enthalpy in data set [2] is -10.8 kcal/mol.
GTAGACGAAAGTCTTAC ((((((....))).))): in data set [1], the Tm is 38.6 °C. In data set [2], the folding enthalpy is -14.6 kcal/mol.
Consider GTAGAGGGAAACCTCCAC ((.((((....)))).)), for which, in data set [1], the Tm was determined as 31.2 °C. Moreover, the folding enthalpy in data set [2] was -16.7 kcal/mol.
Take GTAGATGGAAACATCTGC (.(((((....))))).): in data set [1], the Tm was 45.6 °C. Also, the folding enthalpy in data set [2] is -20.8 kcal/mol.
